Data taken from article PMC3099476 (Toxicology and applied pharmacology, 2011).

Columns and labels:
[1] = tested on: B6C3F1 male mice; test: Serum ALT in APAP toxicity; format: in vivo, mouse
[2] = tested on: B6C3F1 male mice; test: Liver histology necrosis score; format: in vivo, mouse; conditions: score 0 absent to 4 severe
In short: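 Six-week male B6C3F1 mice, fasted overnight, dosed at 0800 with the analgesic hepatotoxicant IP, then immediately the test compound (MPT inhibitor, 50 or 10 mg/kg IP) or vehicle. Hepatotoxicant was 200 mg/kg IP in the 10 mg/kg arm. Saline controls included; 3–6 mice per group. Killed at 4 h. Liver H&E sections scored blind by three reviewers, 0 (absent) to 4 (severe); mean ± SE.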

[3] = tested on: APAP protein adducts in liver; test: Hepatic APAP protein adducts; format: in vivo, mouse
[4] = tested on: HIF-1α; conditions: B6C3F1 male mice with APAP toxicity; 1 h; ref James et al., 2006; cited from earlier work
[5] = APAP 200 mg/kg IP followed by pimonidazole 60 mg/kg IP vs APAP/vehicle, 1 h

Row | Hepatic APAP protein adducts vs saline ([3]; APAP followed by CYC 50 mg/kg IP or vehicle, 1, 2, and 4 h) | Hepatic protein adducts vs saline ([3]; APAP/veh or APAP/CYC 10 mg/kg, 1 h) | APAP protein adducts ([3]; APAP/veh or APAP/CYC 10 mg/kg, 4 h (data not shown)) | Hepatic APAP protein adduct levels ([3]; separate experiment, APAP/veh or APAP/CYC 10 mg/kg, 1 h) | Hepatic APAP protein adducts [3, 5] | Effect of pimonidazole on APAP metabolism ([3]; pimonidazole 60 mg/kg IP after APAP 200 mg/kg IP, 1 h) | SMILES | ALT vs saline ([1]; APAP 200 mg/kg IP followed by CYC 10 mg/kg IP or vehicle, 4 h) | Serum ALT, time course ([1]; APAP 200 mg/kg IP, at 2, 4, 8, 24 and 48 h, vs saline) | Serum ALT levels ([1]; APAP 15, 30, 100, or 200 mg/kg IP, sacrificed at 1 h, vs saline) | Serum ALT vs saline ([1]; APAP followed by CYC 50 mg/kg IP or vehicle, 4 h) | Necrosis Scores at 4 hours, Mean ([2]; Table 1A, CYC 50 mg/kg experiment) | Necrosis Scores at 4 hours, Mean ([2]; Table 1B, CYC 10 mg/kg experiment) | HIF-1α induction [4] | Serum ALT [1, 5]
1 | increased | increased above saline | comparable | elevated |  |  | CC(=O)Nc1ccc(O)cc1 [APAP, N-acetyl-p-aminophenol] | significantly increased | significantly increased above saline | No significant changes | significantly increased | 3 | 2 | induction of HIF-1α | 
2 |  |  |  |  | comparable | no inhibitory affect on APAP metabolism | O=[N+]([O-])c1nccn1CC(O)CN1CCCCC1 (centres unmarked) [pimonidazole] |  |  |  |  |  |  |  | comparable
